The record followed here is ChEMBL document CHEMBL3297709, “High affinity ligands and potent antagonists for the α1D-adrenergic receptor. Novel 3,8-disubstituted [1]benzothieno[3,2-d]pyrimidine derivatives” (Eur J Med Chem, 2014).

For assay [1], the target named is T1, Alpha-1A adrenergic receptor (Homo sapiens, UniProt P35348).
T1 sequence (P35348 whole entry): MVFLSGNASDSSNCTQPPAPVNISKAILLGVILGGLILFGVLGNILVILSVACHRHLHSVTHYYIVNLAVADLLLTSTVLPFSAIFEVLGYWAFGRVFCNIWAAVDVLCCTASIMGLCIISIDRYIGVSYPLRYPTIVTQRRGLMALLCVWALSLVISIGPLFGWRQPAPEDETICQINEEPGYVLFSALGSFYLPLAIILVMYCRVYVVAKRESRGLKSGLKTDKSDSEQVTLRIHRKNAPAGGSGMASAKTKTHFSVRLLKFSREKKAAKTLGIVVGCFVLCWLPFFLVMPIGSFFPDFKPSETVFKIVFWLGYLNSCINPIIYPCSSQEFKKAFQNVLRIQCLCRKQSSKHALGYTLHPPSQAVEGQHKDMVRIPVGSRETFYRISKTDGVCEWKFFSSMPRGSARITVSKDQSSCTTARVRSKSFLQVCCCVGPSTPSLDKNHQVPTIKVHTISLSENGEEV
Put plainly: Displacement of [125I]BE2254 from human alpha1a receptor expressed in HEK293 cells. In kind it is cell-based. An outline of the steps:
(§1)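 Membranes from HEK293 cells stably transfected with human α1A, α1B or α1D receptor cDNA, selected under 400 µg/mL geneticin. Competition against 50 pM [125I]BE2254; nonspecific binding defined with 10 µM phentolamine. Curves fitted by nonlinear regression. Mean ± SE of three experiments run in duplicate.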

Assay [2] concerns the target T2, Alpha-1B adrenergic receptor (Homo sapiens, UniProt P35368).
T2 sequence (P35368 whole entry): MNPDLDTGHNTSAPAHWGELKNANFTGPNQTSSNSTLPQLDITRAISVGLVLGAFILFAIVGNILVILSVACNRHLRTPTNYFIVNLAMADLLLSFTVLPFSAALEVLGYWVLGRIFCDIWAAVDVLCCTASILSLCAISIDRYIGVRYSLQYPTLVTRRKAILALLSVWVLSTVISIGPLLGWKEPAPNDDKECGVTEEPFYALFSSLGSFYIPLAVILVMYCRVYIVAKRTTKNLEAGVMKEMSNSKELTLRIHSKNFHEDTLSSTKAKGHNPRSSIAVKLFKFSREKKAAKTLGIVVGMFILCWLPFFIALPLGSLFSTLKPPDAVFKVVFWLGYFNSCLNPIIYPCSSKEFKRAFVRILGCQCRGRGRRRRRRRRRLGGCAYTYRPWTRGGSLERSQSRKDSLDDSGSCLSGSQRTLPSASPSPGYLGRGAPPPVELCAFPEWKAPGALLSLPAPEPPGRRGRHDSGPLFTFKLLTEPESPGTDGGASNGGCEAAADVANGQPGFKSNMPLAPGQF
Put plainly: Displacement of [125I]BE2254 from human alpha1b receptor expressed in HEK293 cells. Format: cell-based. An outline of the steps:
as §1

Assay [3] addresses T3, Alpha-1D adrenergic receptor (Homo sapiens, UniProt P25100).
T3 sequence (P25100 whole entry): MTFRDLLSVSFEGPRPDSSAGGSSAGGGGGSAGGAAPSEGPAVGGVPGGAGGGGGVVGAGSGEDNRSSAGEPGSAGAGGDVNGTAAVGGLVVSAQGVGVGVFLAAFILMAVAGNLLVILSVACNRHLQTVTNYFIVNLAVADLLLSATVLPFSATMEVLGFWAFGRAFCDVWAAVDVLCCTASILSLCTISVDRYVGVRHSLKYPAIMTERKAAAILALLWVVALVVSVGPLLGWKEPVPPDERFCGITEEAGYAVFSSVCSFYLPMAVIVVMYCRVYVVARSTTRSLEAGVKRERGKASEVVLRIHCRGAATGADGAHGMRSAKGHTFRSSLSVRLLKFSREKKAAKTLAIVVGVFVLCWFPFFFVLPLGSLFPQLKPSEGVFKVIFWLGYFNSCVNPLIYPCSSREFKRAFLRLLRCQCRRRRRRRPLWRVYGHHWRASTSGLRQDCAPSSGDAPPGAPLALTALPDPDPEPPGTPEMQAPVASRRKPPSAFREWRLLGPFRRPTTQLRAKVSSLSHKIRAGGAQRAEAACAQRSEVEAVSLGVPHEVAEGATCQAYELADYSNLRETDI
The experiment in a line: Displacement of [125I]BE2254 from human alpha1d receptor expressed in HEK293 cells. Format: cell-based. The procedure, abridged: as §1

The target of assay [4] is T4, Alpha-1A adrenergic receptor (Rattus norvegicus) (UniProt P43140).
T4 sequence (whole entry): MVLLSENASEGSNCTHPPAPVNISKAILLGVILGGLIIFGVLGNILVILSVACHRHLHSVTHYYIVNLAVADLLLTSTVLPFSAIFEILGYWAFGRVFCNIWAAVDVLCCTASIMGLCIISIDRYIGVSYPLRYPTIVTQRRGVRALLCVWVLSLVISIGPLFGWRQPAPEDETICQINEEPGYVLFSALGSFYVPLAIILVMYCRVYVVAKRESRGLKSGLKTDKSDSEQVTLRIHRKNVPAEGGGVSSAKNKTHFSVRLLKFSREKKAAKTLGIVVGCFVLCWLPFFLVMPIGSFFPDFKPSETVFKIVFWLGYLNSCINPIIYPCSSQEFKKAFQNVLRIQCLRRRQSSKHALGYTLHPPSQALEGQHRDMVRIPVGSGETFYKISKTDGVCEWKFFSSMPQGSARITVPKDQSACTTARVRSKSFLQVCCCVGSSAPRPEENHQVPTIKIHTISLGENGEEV
The experiment in a line: Antagonist activity at alpha1A adrenoceptor in Wistar rat vas deferens assessed as noradrenaline induced contractions. An outline of the steps:
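Male Wistar rat (275-300 g) prostatic vas deferens in 20 mL organ bath, physiological salt solution, 37 °C, 5% CO2:95% O2, pH 7.4. Primed twice with 10 µM (-)-NA, 45 min wash/equilibration, then cumulative (-)-NA curve recorded isotonically. Antagonist incubated 30–60 min before repeat curve. pKb = log(DR-1) - log[B] from ED50 ratio; mean ± SE of 4–5 experiments.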

Assay [5] addresses T5, Alpha-1B adrenergic receptor (Rattus norvegicus) (UniProt P15823).
T5 sequence (whole entry): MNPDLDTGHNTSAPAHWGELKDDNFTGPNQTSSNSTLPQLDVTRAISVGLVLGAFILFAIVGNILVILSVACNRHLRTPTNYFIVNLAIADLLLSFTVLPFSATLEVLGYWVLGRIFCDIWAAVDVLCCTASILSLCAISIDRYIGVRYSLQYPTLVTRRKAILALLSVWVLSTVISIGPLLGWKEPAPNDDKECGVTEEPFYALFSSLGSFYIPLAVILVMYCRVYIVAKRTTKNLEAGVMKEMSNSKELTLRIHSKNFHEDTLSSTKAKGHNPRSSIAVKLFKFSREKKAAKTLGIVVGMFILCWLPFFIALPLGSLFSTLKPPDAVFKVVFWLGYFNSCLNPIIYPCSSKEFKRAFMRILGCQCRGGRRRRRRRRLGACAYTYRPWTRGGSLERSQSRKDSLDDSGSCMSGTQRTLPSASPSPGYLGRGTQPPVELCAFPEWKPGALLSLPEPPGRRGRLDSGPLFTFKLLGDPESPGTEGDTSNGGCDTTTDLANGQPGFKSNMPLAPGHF
The experiment in a line: Antagonist activity at alpha1B adrenoceptor in Wistar rat spleen assessed as phenylephrine induced contractions. An outline of the steps: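 Wistar rat spleen strips under 1 g resting tension, equilibrated 2 h, with 4 µM (±)-propranolol to block β-adrenoceptors. Cumulative phenylephrine curves measured isometrically at 30 min intervals, first discarded, second as control. Antagonist incubated 30–60 min before repeat curve. pKb from ED50 dose ratio via pKb = log(DR-1) - log[B]; mean ± SE of 4–5 experiments.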

Assay [6] deals with T6, Alpha-1D adrenergic receptor (Rattus norvegicus) (UniProt P23944).
T6 sequence (whole entry): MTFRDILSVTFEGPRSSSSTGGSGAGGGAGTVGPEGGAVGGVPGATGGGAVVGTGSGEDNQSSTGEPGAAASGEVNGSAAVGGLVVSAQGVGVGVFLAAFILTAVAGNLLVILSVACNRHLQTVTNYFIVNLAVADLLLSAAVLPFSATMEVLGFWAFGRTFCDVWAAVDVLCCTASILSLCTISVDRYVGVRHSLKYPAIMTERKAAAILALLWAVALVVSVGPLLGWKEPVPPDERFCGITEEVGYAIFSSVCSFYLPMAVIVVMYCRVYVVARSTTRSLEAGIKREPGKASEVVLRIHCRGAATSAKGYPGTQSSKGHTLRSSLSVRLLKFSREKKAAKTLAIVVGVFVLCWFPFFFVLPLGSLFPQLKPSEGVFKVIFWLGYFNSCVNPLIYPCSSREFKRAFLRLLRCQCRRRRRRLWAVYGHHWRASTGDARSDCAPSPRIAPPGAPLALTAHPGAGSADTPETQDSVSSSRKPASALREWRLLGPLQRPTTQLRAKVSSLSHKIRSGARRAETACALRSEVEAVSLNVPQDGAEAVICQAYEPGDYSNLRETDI
Put plainly: Antagonist activity at alpha1D adrenoceptor in Wistar rat thoracic aorta assessed as noradrenaline induced contractions. An outline of the steps:
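Endothelium-denuded helicoidal thoracic aorta strips (15 x 3 mm) from male Wistar rats, Krebs solution, 1 g tension, ≥2 h equilibration. Cumulative (-)-NA curves recorded isometrically at 1 h intervals, third as control. Antagonist equilibrated 60 min before fourth curve. NA solutions held 0.05% Na2S2O4. pKb = log(DR-1) - log[B]; mean ± SE of 4–5 experiments.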

For the compound `COc1ccccc1N1CCN(CCn2c(C)nc3c(sc4ccc(NC(=O)CCCC(=O)NCc5ccccc5)cc43)c2=O)CC1`, the values for the Ki in assay [1], in assay [2] and in assay [3] were 3.55 nM, 19.1 nM and 5.5 nM, respectively.
Consider `COc1ccccc1N1CCN(CCn2c(=O)[nH]c3c(sc4ccc(NC(=O)Cc5ccccc5)cc43)c2=O)CC1`, for which the Ki in assay [1] was 1.48 nM; in assay [2], 28.2 nM; in assay [3], 0.912 nM.
For `COc1ccccc1N1CCN(CCn2c(C)nc3c(sc4ccc(NC(=O)CCCNC(=O)Cc5ccccc5)cc43)c2=O)CC1`, the Ki in assay [1] was 1 nM; in assay [2] it was 7.59 nM; in assay [3], 2.29 nM.
Turning to `COc1ccccc1N1CCN(CCn2c(=O)[nH]c3c(sc4ccc(NC(=O)CCCN(C)C)cc43)c2=O)CC1`, the Ki in assay [1] was 1.7 nM; in assay [2] it was 1.66 nM; in assay [3], 1.66 nM.
`COc1ccccc1N1CCN(CCn2c(=O)[nH]c3c(sc4ccc(NC(=O)CCCN(C)Cc5ccccc5)cc43)c2=O)CC1`: the Ki is 6.92 nM in assay [1], 7.41 nM in assay [2] and 4.07 nM in assay [3].
Take `COc1ccccc1N1CCN(CCn2c(=O)[nH]c3c(sc4ccc(NC(=O)CCCC(=O)NCCc5ccccc5)cc43)c2=O)CC1`: the inhibitory constant (Ki) in assay [1] is 1.62 nM; in assay [2], 6.46 nM; in assay [3], 1 nM.
As to `COc1ccccc1N1CCN(CCn2c(=O)[nH]c3c(sc4ccc(NC(=O)CCCCc5ccccc5)cc43)c2=O)CC1`, the inhibitory constant (Ki) in assay [1] was 5.25 nM; in assay [2], 36.3 nM; in assay [3] it was 1.17 nM.
Regarding `COc1ccccc1N1CCN(CCn2c(=O)[nH]c3c(sc4ccc(NC(=O)CCCc5ccccc5)cc43)c2=O)CC1`, the inhibition constant (Ki) in assay [1] is 7.08 nM; in assay [2] it was 33.9 nM; in assay [3], 3.24 nM.
In the case of `COc1ccccc1N1CCN(CCn2c(C)nc3c(sc4ccc(NC(=O)c5ccccc5)cc43)c2=O)CC1`, the Ki in assay [1] is 3.89 nM; in assay [2] it was 38.9 nM; in assay [3], 5.01 nM.
Regarding `COc1ccccc1N1CCN(CCn2c(=O)[nH]c3c(sc4ccccc43)c2=O)CC1`, the figures for the pKb in assay [4], in assay [5] and in assay [6] were 8.61, 8.44 and 8.89, respectively.
As for `COc1ccccc1N1CCN(CCn2c(=O)[nH]c3c(sc4ccc(NC(=O)CCC(=O)NCc5ccccc5)cc43)c2=O)CC1`, the inhibitory constant (Ki) was 1.1 nM in assay [1], 2.69 nM in assay [2] and 0.372 nM in assay [3].
As to `COc1ccccc1N1CCN(CCn2c(=O)[nH]c3c(sc4ccc(NC(=O)c5ccccc5)cc43)c2=O)CC1`, the Ki in assay [1] is 1.1 nM; in assay [2], 10 nM; in assay [3], 0.575 nM.
As to `COc1ccccc1N1CCN(CCn2c(C)nc3c(sc4ccc(NC(=O)CCCC(=O)NCCc5ccccc5)cc43)c2=O)CC1`, the inhibition constant Ki is 0.912 nM in assay [1], 6.46 nM in assay [2] and 0.759 nM in assay [3].
The like results for `COc1ccccc1N1CCN(CCn2c(C)nc3c(sc4ccc(NC(=O)Cc5ccccc5)cc43)c2=O)CC1` were, in that order, 3.39 nM, 30.2 nM and 3.31 nM.
